{"source": "paper PMC5609517", "about": "(Chemical Science, 2017)", "key": {"[1]": {"assay_type": "physicochemical", "details": "solutions in aqueous media at pH < 7, prolonged periods (>1 week)"}, "MDCK cells": {"test_system": "MDCK cells", "assay": "Imaging of carbon monoxide in living cells with fluorescent probe COP-1", "assay_type": "cell-based, Canine", "details": "10 μM, at 8 and 37 °C, against respective iCORM (50 μM)", "method_in_brief": "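MDCK cells exposed at 37 °C and at 8 °C to test compound (10 μM) or to its CO-depleted product (iCORM, 50 μM) as comparator. Intracellular CO was detected with the CO-selective fluorescent probe COP-1, read as intracellular fluorescence.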"}}, "data": [{"compound": "CC12C(=O)C(C)(C(c3ccccc3)=C1c1ccccc1)C1(Br)C(=O)N(CCNCCN)C(=O)C21.O=C(O)C(F)(F)F.O=C(O)C(F)(F)F", "note": "(centres unmarked) [oCOm-23]", "values": [{"measurement": "formation of the corresponding iCORM", "setting": "[1]", "result": "no sign of the formation"}, {"measurement": "CO delivery to cells / increased intracellular CO levels (COP-1)", "setting": "MDCK cells", "result": "confirmed"}]}]}
